Activity calls are given as the source filed them. The calls are words filed in the database; no cut-off is given here.
How the values were obtained:
Assay type in all cases: protein assay
[1] = biological target: T1, Carbonic anhydrase (Bos taurus) (UniProt P00921+Q95323+P18915+Q3SZX4); experiment: Evaluated for the inhibition of carbonic anhydrase enzyme at 0.2 g/L concentration
Outline: (§1)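 Potentiometric CO2-evolution assay tracked with a pCO2 electrode, 25 ± 0.1 °C, constant stirring, pH 7.0 (0.1 M phosphate buffer), 60 min. NaHCO3 aliquots (0.1 and 5.0 mL) were added to 30 mL buffer at min 2 and 14. CA solution (1.0 mL) was added just before the second bicarbonate addition. Inhibitor was present in the buffer from the assay start.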

[2] = biological target: T1, Carbonic anhydrase (Bos taurus); experiment: Compound was evaluated for the inhibition of carbonic anhydrase enzyme at 1.0 g/L concentration; a=No inhibition detected; outline: as §1
[3] = biological target: T1, Carbonic anhydrase (Bos taurus); experiment: Compound was evaluated for the inhibition of carbonic anhydrase enzyme at 1.5 g/L concentration; a=No inhibition detected; outline: as §1
[4] = biological target: T1, Carbonic anhydrase (Bos taurus); experiment: Compound was evaluated for the inhibition of carbonic anhydrase enzyme at 0.2 g/L concentration; a=No inhibition detected; outline: as §1
[5] = biological target: T1, Carbonic anhydrase (Bos taurus); experiment: Compound was evaluated for the inhibition of carbonic anhydrase enzyme at 2.0 g/L concentration; a=No inhibition detected; outline: as §1
[6] = biological target: T1, Carbonic anhydrase (Bos taurus); experiment: Compound was evaluated for the inhibition of carbonic anhydrase enzyme at 0.5 g/L concentration; a=No inhibition detected; outline: as §1

SMILES	inhibition [1]	also measured
COc1ccc(S(N)(=O)=O)cc1CN1CCN(Cc2ccccc2)CC1	37.9%	–
COc1ccc(S(N)(=O)=O)cc1C(=O)N1CCN(CC2CCCCC2)CC1	51.5%	–
COc1ccc(S(N)(=O)=O)cc1C(=O)N1CCN(CC(=O)NC(C)C)CC1	54.6%	–
COc1cccc(CN2CCN(C(=O)c3cc(S(N)(=O)=O)ccc3OC)CC2)c1	66.7%	–
CCN1CCC[C@H]1CNC(=O)c1c(OC)c(Br)cc(Br)c1OC	–	inhibition [2]: No inhibition; inhibition [3]: No inhibition; inhibition [4]: No inhibition; inhibition [5]: No inhibition; inhibition [6]: No inhibition
CCN1CCCC1CNC(=O)c1cc(S(=O)(=O)CC)ccc1OC (stereo not given)	–	inhibition [2]: inactive; inhibition [3]: inactive; inhibition [4]: inactive; inhibition [5]: inactive; inhibition [6]: inactive
COc1ccc(S(N)(=O)=O)cc1C(=O)N1CCN(Cc2ccccc2)CC1	58.3%	–
NS(=O)(=O)c1nc(C(=O)N2CCN(Cc3ccccc3)CC2)c[nH]1	68.9%	–
CCC(C)CN1CCN(C(=O)c2cc(S(N)(=O)=O)ccc2OC)CC1 (stereo not given)	46.2%	–
COc1ccc(S(N)(=O)=O)cc1C(=O)N1CCN(Cc2ccc(S(N)(=O)=O)cc2)CC1	70.5%	–
COc1ccc(S(N)(=O)=O)cc1C(=O)NCCN1CCCCC1	39.4%	–
CCN1CCCC1CN(C)C(=O)c1cc(S(N)(=O)=O)ccc1OC (stereo not given)	39.4%	–
CC[C@H](C)COc1ccc(S(N)(=O)=O)cc1C(=O)NC[C@@H]1CCCN1CC	42.4%	–
CC[C@H](C)COc1ccc(S(N)(=O)=O)cc1C(=O)NC[C@H]1CCCN1CC	41.7%	–
COc1ccc(S(N)(=O)=O)cc1C(=O)N1CCN(Cc2cc(OC)c(OC)c(OC)c2)CC1	61.4%	–
COc1ccc(S(N)(=O)=O)cc1C(=O)N1CCNCC1	30.3%	–
COc1ccc(CN2CCN(C(=O)c3cc(S(N)(=O)=O)ccc3OC)CC2)cc1	63.6%	–
COc1ccc(S(N)(=O)=O)cc1C(=O)NCCCN1CCOCC1	45.5%	–
COc1ccc(S(N)(=O)=O)cc1C(=O)N1CCN(CC(C)C)CC1	36.4%	–
C=CCN1CCN(C(=O)c2cc(S(N)(=O)=O)ccc2OC)CC1	36.4%	–
COc1ccc(S(N)(=O)=O)cc1C(=O)N1CCN(CC(=O)N2CCCC2)CC1	45.5%	–
COc1ccc(S(N)(=O)=O)cc1C(=O)N1CCN2CCCC2C1 (stereo not given)	46.2%	–

— ChEMBL document CHEMBL1123218, “Synthesis and inhibitory activity on carbonic anhydrase of some new sulpiride analogues studied by means of a new method” (J Med Chem, 1986)
